# Source: PubChem BioAssay AID1483 (NMMLSC, 2009)
# The other results are listed elsewhere or left out. Unmarked numbers belong to inactive results.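 Rule for the calls: active = fluorescence beyond the plate control mean plus 3 SD, with a fluorescence-to-maximum score over 2 (cut at about 25 in these data); inactive = the rest.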
# Experiment: compound autofluorescence in ABCB1-expressing CCRF-Adr cells, confirmation, artefact control for ABC transporter inhibitor project, cell-based, 488/530 nm, flow cytometry (AID 1483)
# Conditions: compound autofluorescence 488/530 nm, at 6.6 µM, hits give high values
# Summary of the method: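 material = unlabeled drug-resistant CCRF-Adr cells | input = 3 million cells per mL, final in well | probe or stimulus = JC-1 substrate omitted | schedule = 10 min rotation at 25 °C | signal = flow cytometric MFI, 530 ± 20 nm | control set = DMSO-treated cell wells as background reference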
structure (smiles),measurement,value
COC(=O)COc1cc(C)cc2oc(=O)c3c(c12)CCCC3,fluorescence,2.91
